ChEMBL document CHEMBL2331336, “Discovery and structure-activity relationship of 1,3-cyclohexyl amide derivatives as novel mGluR5 negative allosteric modulators” (Bioorg Med Chem Lett, 2013)

Columns and labels:
[1] = Ratio of fraction unbound in brain to plasma of CD-1 mouse brain at 10 mg/kg, sc at 1 hr; assay type: ADME, organism-based; set-up: dose 10 mg/kg, route subcutaneous; details: in vivo
Method in brief: (§1)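 CD-1 mice (n = 2), 10 mg/kg SC in 20% hydroxypropyl-β-cyclodextrin in water. Brain and plasma sampled at 1 h; averages reported. Quantification limits were 2 ng/g for brain and 2 ng/mL for plasma. Kupp is the ratio of unbound brain to unbound plasma concentration.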

[2] = Ratio of drug uptake in brain to plasma of Sprague-Dawley rat at 10 mg/kg, po at 1 hr; assay type: ADME, organism-based; set-up: dose 10 mg/kg, route oral; details: read-out: BPR
[3] = Plasma concentration in Sprague-Dawley rat at 10 mg/kg, po at 1 hr; assay type: ADME, organism-based; set-up: dose 10 mg/kg, route oral
[4] = Drug uptake in Sprague-Dawley rat brain at 10 mg/kg, po at 1 hr; assay type: ADME, organism-based; set-up: dose 10 mg/kg, route oral; details: read-out: Drug uptake
[5] = Ratio of drug uptake in brain to plasma of CD-1 mouse at 10 mg/kg, sc at 1 hr; assay type: ADME, organism-based; set-up: dose 10 mg/kg, route subcutaneous; details: read-out: BPR; method in brief: as §1
[6] = Drug uptake in CD-1 mouse brain at 10 mg/kg, sc at 1 hr; assay type: ADME, organism-based; set-up: dose 10 mg/kg, route subcutaneous; details: read-out: Drug uptake; method in brief: as §1
[7] = Plasma concentration in CD-1 mouse at 10 mg/kg, sc at 1 hr; assay type: ADME, organism-based; set-up: dose 10 mg/kg, route subcutaneous; method in brief: as §1
Plasma = assay: Fraction unbound in mouse plasma; assay type: ADME, cell-free
[8] = Fraction unbound in mouse brain; assay type: ADME, tissue-based
Liver microsomes [9] = assay: Intrinsic clearance in rat liver microsomes; assay type: ADME, Microsome
Liver = assay: Intrinsic clearance in mouse liver microsomes; assay type: ADME, Microsome
Liver microsomes [10] = assay: Intrinsic clearance in human liver microsomes; assay type: ADME, Microsome; set-up: unit not given here
[11] = target: T1, Metabotropic glutamate receptor 1 (Rattus norvegicus, UniProt P23385); assay: Agonist activity at rat mGluR1 expressed in HEK293 cells assessed as Ca2+ mobilization by FLIPR assay; assay type: functional, cell-based
T1 sequence (P23385 whole entry): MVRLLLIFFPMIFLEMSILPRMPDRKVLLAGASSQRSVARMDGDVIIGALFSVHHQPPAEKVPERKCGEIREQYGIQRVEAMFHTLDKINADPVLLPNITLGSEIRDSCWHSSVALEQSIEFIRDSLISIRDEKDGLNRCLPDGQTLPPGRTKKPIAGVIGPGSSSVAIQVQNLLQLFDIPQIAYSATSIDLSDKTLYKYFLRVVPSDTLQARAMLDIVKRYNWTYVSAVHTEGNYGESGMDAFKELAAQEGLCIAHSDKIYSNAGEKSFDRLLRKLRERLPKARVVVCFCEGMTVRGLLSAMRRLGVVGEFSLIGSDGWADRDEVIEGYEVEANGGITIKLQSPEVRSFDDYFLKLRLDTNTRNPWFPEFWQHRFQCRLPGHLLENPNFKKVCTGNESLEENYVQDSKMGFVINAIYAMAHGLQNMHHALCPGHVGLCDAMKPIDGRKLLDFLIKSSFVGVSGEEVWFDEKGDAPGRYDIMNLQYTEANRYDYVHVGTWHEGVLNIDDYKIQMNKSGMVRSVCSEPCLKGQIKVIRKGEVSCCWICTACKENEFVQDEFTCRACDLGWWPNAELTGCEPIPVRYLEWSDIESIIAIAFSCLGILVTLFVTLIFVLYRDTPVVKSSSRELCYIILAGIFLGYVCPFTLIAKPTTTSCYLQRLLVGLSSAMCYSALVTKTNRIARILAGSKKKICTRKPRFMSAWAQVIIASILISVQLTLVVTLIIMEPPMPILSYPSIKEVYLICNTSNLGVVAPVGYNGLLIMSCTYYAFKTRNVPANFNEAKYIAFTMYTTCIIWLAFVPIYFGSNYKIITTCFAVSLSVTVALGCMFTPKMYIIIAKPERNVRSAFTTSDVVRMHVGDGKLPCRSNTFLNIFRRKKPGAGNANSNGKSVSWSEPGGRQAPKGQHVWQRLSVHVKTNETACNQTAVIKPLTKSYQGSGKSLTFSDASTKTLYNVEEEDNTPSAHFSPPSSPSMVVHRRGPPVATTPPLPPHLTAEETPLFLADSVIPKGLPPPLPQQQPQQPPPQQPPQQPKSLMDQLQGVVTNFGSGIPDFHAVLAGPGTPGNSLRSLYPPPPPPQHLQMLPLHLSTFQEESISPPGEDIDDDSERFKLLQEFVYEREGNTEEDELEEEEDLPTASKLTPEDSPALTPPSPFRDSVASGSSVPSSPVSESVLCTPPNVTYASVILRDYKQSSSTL
Method in brief: (§2)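 Rat mGluR1 stably in HEK293 cells (1.5% calf serum medium), seeded 24 h earlier, Fluo-4 loaded 1 h at 37 °C in HBSS/HEPES pH 7.4 with probenecid. Curves fitted with Hill equation.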

[12] = target: T1, Metabotropic glutamate receptor 1; assay: Antagonist activity at rat mGluR1 expressed in HEK293 cells assessed as inhibition of Ca2+ mobilization by FLIPR assay; assay type: functional, cell-based; method in brief: as §2
[13] = target: T2, Metabotropic glutamate receptor 5 (Homo sapiens, UniProt P41594); assay: Displacement of [3H]-ABP688 from human mGluR5 expressed in HEK293 cells after 60 mins by scintillation counting; assay type: cell-based
T2 sequence (P41594 whole entry): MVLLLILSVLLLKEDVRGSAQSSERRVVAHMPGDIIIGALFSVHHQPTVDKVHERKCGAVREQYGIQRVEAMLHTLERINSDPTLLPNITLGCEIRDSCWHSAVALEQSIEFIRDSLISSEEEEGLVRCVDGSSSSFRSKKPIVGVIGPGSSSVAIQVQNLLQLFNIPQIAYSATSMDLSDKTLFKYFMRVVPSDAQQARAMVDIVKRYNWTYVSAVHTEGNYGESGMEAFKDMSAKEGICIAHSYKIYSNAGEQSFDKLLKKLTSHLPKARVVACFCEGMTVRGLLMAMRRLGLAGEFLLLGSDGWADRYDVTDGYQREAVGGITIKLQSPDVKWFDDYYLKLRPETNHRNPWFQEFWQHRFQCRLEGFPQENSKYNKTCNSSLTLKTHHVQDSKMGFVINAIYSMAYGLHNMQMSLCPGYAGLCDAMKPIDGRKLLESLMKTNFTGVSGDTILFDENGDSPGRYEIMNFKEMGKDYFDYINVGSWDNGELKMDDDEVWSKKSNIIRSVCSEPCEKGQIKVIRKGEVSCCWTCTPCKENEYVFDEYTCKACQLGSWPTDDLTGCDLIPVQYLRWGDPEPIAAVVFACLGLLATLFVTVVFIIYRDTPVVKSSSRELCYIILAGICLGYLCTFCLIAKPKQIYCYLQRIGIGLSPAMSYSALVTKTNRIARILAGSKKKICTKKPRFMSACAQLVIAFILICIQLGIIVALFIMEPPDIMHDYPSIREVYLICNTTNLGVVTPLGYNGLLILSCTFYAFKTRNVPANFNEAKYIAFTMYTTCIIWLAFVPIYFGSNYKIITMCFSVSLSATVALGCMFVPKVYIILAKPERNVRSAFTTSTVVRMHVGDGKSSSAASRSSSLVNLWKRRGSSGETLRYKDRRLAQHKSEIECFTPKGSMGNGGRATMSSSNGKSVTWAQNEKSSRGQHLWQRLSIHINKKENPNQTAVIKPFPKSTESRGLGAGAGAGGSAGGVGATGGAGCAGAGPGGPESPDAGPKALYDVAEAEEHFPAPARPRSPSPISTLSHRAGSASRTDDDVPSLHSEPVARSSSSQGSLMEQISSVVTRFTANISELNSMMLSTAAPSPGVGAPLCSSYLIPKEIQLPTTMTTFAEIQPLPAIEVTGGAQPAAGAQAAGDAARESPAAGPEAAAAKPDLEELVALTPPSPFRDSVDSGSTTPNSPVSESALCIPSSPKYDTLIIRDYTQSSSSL

[14] = target: T2, Metabotropic glutamate receptor 5; assay: Antagonist activity at human mGluR5 expressed in HEK293 cells assessed as inhibition of Ca2+ mobilization by FLIPR assay; assay type: functional, cell-based

Ratio [1]: 1.6
Kp at 1 h [2]: 0.6
concentration at 1 h [3]: 8 nM
concentration at 1 h [4]: 5 nM
Kp at 1 h [5]: 1
concentration at 1 h [6]: 1160 nM
concentration at 1 h [7]: 1160 nM
Cp(f) (Plasma): 0.3%
fraction unbound [8]: 0.005
Intrinsic clearance (Liver microsomes [9]): 160 mL/min
Intrinsic clearance (Liver): 8.8 mL/min
Intrinsic clearance (Liver microsomes [10]): 13
EC50 [11]: > 10000 nM
IC50 [12]: > 10000 nM
Ki [13]: 178 nM
IC50 [14]: 115 nM
Structure (SMILES): O=C(N[C@H]1CCC[C@]2(CN=C(c3cccc(Cl)c3)O2)C1)c1ccccn1
